Data: ChEMBL document CHEMBL4706624, “Synthesis and evaluation of new quinazoline-benzimidazole hybrids as potent anti-microbial agents against multidrug resistant Staphylococcus aureus and Mycobacterium tuberculosis” (Eur J Med Chem, 2021)
Values after ≈ are worked out from the molar mass of the structure shown.

Assays:
[1] = system: Mycobacterium tuberculosis; experiment: Antitubercular activity against Mycobacterium tuberculosis H37Rv ATCC 27294 measured after 7 days by broth microdilution method; assay type: functional; details: H37Rv ATCC 27294, 168 h, time 7 day
Summary of the method: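 H37Rv in Middlebrook 7H9 with 10% ADC, 0.2% glycerol, 0.05% Tween-80. Inoculum ~10⁶ cfu/mL set by OD600. Twofold serial dilutions, 0.0064–0.00005 g/100 mL. Incubated at 37 °C for 7 days, then Presto blue resazurin read-out. MIC = lowest concentration inhibiting visible growth. Triplicate runs, each in duplicate.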

[2] = system: Escherichia coli; experiment: Antibacterial activity against Escherichia coli ATCC 25922 measured after 16 to 18 hrs; assay type: functional; details: time 16-18 hrs
Summary of the method: (§1)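 Broth microdilution MIC. Strains grown on MHA; a single colony was grown overnight in CA-MHB at 37 °C with shaking for 18–24 h. Cultures were diluted by OD600 to ~10⁶ cfu/mL and exposed to compound at […]. Plates were incubated at 37 °C for 16-18 h. MIC = lowest concentration with no visible growth. Levofloxacin was the reference. Three independent runs, each in duplicate.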

[3] = system: Staphylococcus aureus; experiment: Antibacterial activity against Staphylococcus aureus ATCC 29213 measured after 16 to 18 hrs; assay type: functional; details: time 16-18 hrs; summary of the method: as §1
[4] = system: Klebsiella pneumoniae; experiment: Antibacterial activity against Klebsiella pneumoniae BAA-1705 measured after 16 to 18 hrs; assay type: functional; details: ATCC BAA-1705, time 16-18 hrs; summary of the method: as §1
[5] = system: Acinetobacter baumannii; experiment: Antibacterial activity against Acinetobacter baumannii BAA1605 measured after 16 to 18 hrs; assay type: functional; details: time 16-18 hrs; summary of the method: as §1
[6] = system: Pseudomonas aeruginosa; experiment: Antibacterial activity against Pseudomonas aeruginosa ATCC 27853 measured after 16 to 18 hrs; assay type: functional; details: time 16-18 hrs; summary of the method: as §1
[7] = system: Mycobacteroides abscessus; experiment: Antimycobacterial activity against Mycobacterium abscessus ATCC 19977 by broth microdilution method; assay type: functional
Summary of the method: (§2)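 Broth microdilution MIC in Middlebrook 7H9 with 10% ADC-Tween-80 (BSA, dextrose, 0.2% glycerol, 0.05% Tween-80). Inoculum ~10⁶ cfu/mL set by OD600. Compounds were twofold serially diluted, 0.0064–0.00005 g/100 mL (DMSO stocks). Presto blue resazurin dye was used as read-out. MIC = lowest concentration inhibiting visible growth. Triplicate runs, each in duplicate.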

[8] = system: Mycolicibacterium fortuitum; experiment: Antimycobacterial activity against Mycobacterium fortuitum ATCC 6841 by broth microdilution method; assay type: functional; summary of the method: as §2
[9] = system: Mycobacteroides chelonae; experiment: Antimycobacterial activity against Mycobacterium chelonae ATCC 35752 by broth microdilution method; assay type: functional; summary of the method: as §2
[10] = Cytotoxicity against African green monkey Vero cells assessed as reduction in cell viability measured after 72 hrs by MTT assay; assay type: cell-based; details: chlorocebus sabaeus
Summary of the method: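 Vero cells (ATCC CCL-81), ~10³ cells/well, held 24 h at 37 °C in 5% CO₂. Compound at 100–5 mg/L for 72 h. MTT was added for 4 h, formazan dissolved in DMSO, OD read at 540 nm. CC50 = concentration giving 50% viability reduction. Doxorubicin was the positive control. Triplicate.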

[11] = Selectivity index, ratio of CC50 for cytotoxicity against African green monkey Vero cells to MIC for antibacterial activity against Staphylococcus aureus ATCC 29213; assay type: toxicity, cell-based; details: read-out: Selectivity Index
Summary of the method: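 SI = Vero CC50 (MTT, 72 h) divided by MIC against S. aureus ATCC 29213 (CA-MHB broth microdilution, 16-18 h, 37 °C).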

[12] = system: Staphylococcus aureus; experiment: Antibacterial activity against methicillin-sensitive Staphylococcus aureus ATCC 29213 measured after 16 to 18 hrs; assay type: functional; details: time 16-18 hrs; summary of the method: as §1
[13] = system: Staphylococcus aureus; experiment: Antibacterial activity against methicillin-resistant Staphylococcus aureus NR100 measured after 16 to 18 hrs; assay type: functional; details: time 16-18 hrs; summary of the method: as §1
[14] = system: Staphylococcus aureus; experiment: Antibacterial activity against methicillin-resistant Staphylococcus aureus NR119 measured after 16 to 18 hrs; assay type: functional; details: time 16-18 hrs; summary of the method: as §1
[15] = system: Staphylococcus aureus; experiment: Antibacterial activity against methicillin-resistant Staphylococcus aureus NR10129 measured after 16 to 18 hrs; assay type: functional; details: time 16-18 hrs; summary of the method: as §1
[16] = system: Staphylococcus aureus; experiment: Antibacterial activity against methicillin-resistant Staphylococcus aureus NR10198 measured after 16 to 18 hrs; assay type: functional; details: time 16-18 hrs; summary of the method: as §1
[17] = system: Staphylococcus aureus; experiment: Antibacterial activity against methicillin-resistant Staphylococcus aureus NR10192 measured after 16 to 18 hrs; assay type: functional; details: time 16-18 hrs; summary of the method: as §1
[18] = system: Staphylococcus aureus; experiment: Antibacterial activity against methicillin-resistant Staphylococcus aureus NR10186 measured after 16 to 18 hrs; assay type: functional; details: time 16-18 hrs; summary of the method: as §1
[19] = system: Staphylococcus aureus; experiment: Antibacterial activity against methicillin-resistant Staphylococcus aureus NR10193 measured after 16 to 18 hrs; assay type: functional; details: time 16-18 hrs; summary of the method: as §1
[20] = system: Staphylococcus aureus; experiment: Antibacterial activity against methicillin-resistant Staphylococcus aureus NR10194 measured after 16 to 18 hrs; assay type: functional; details: time 16-18 hrs; summary of the method: as §1
[21] = system: Staphylococcus aureus; experiment: Antibacterial activity against methicillin-resistant Staphylococcus aureus NR10191 measured after 16 to 18 hrs; assay type: functional; details: time 16-18 hrs; summary of the method: as §1
[22] = system: Staphylococcus aureus; experiment: Antibacterial activity against vancomycin-resistant Staphylococcus aureus VRS1 measured after 16 to 18 hrs; assay type: functional; details: time 16-18 hrs; summary of the method: as §1
[23] = system: Staphylococcus aureus; experiment: Antibacterial activity against vancomycin-resistant Staphylococcus aureus VRS4 measured after 16 to 18 hrs; assay type: functional; details: time 16-18 hrs; summary of the method: as §1
[24] = system: Staphylococcus aureus; experiment: Antibacterial activity against vancomycin-resistant Staphylococcus aureus VRS12 measured after 16 to 18 hrs; assay type: functional; details: time 16-18 hrs; summary of the method: as §1

Row | Compound | MIC [1] [µg/mL] | MIC [2] [µg/mL] | MIC [3] [µg/mL] | MIC [4] [µg/mL] | MIC [5] [µg/mL] | MIC [6] [µg/mL] | MIC [7] [µg/mL] | MIC [8] [µg/mL] | MIC [9] [µg/mL] | also measured
1 | CN[C@@H]1[C@H](O[C@H]2[C@H](O[C@H]3[C@H](O)[C@@H](O)[C@H](N=C(N)N)[C@@H](O)[C@@H]3N=C(N)N)O[C@@H](C)[C@]2(O)C=O)O[C@@H](CO)[C@H](O)[C@H]1O [STREPTOMYCIN] | 1 (≈ 1.72 µM) |  |  |  |  |  |  |  |  | 
2 | O=C(Nc1ccc2nc(-c3cnc4c(Cl)cccc4c3)[nH]c2c1)c1ccc(Nc2nc(-c3ccccc3)nc3ccccc23)cc1 | 16 (≈ 25.9 µM) | > 64 | > 64 | > 64 | > 64 | > 64 | > 64 | > 64 | > 64 | CC50 at 72 h [10]: > 100 µg/mL; selectivity ratio [11]: > 6.25
3 | NNC(=O)c1ccncc1 [ISONIAZID] | 0.03 (≈ 0.219 µM) |  |  |  |  |  |  |  |  | 
4 | COc1cccc(OC)c1C(=O)N[C@@H]1C(=O)N2[C@@H]1SC(C)(C)[C@@H]2C(=O)O [METHICILLIN] |  |  |  |  |  |  |  |  |  | MIC [12]: 1 µg/mL (≈ 2.63 µM); MIC [13]: > 64 µg/mL; MIC [14]: > 64 µg/mL; MIC [15]: > 64 µg/mL; MIC [16]: > 64 µg/mL; MIC [17]: > 64 µg/mL; MIC [18]: > 64 µg/mL; MIC [19]: > 64 µg/mL; MIC [20]: 32 µg/mL (≈ 84.1 µM); MIC [21]: > 64 µg/mL; MIC [22]: > 64 µg/mL; MIC [23]: > 64 µg/mL; MIC [24]: > 64 µg/mL
5 | Fc1ccc2[nH]c(-c3ccc(Nc4nc(-c5ccccc5)nc5ccccc45)cc3)nc2c1 | > 64 | > 64 | 4 (≈ 9.27 µM) | > 64 | > 64 | > 64 | > 64 | > 64 | 32 (≈ 74.2 µM) | CC50 at 72 h [10]: 40 µg/mL (≈ 92.7 µM); selectivity ratio [11]: 10
6 | COc1ccc(-c2nc(Nc3ccc(-c4nc5cc(Cl)ccc5[nH]4)cc3)c3ccccc3n2)cc1OC | 32 (≈ 63 µM) | > 64 | 16 (≈ 31.5 µM) | > 64 | > 64 | > 64 | > 64 | > 64 | > 64 | CC50 at 72 h [10]: > 100 µg/mL; selectivity ratio [11]: > 6.25
7 | CN[C@H](CC(C)C)C(=O)N[C@H]1C(=O)N[C@@H](CC(N)=O)C(=O)N[C@H]2C(=O)N[C@H]3C(=O)N[C@H](C(=O)N[C@H](C(=O)O)c4cc(O)cc(O)c4-c4cc3ccc4O)[C@H](O)c3ccc(c(Cl)c3)Oc3cc2cc(c3O[C@@H]2O[C@H](CO)[C@@H](O)[C@H](O)[C@H]2O[C@H]2C[C@](C)(N)[C@H](O)[C@H](C)O2)Oc2ccc(cc2Cl)[C@H]1O [VANCOMYCIN] |  |  |  |  |  |  |  |  |  | MIC [22]: > 64 µg/mL; MIC [23]: > 64 µg/mL; MIC [24]: > 64 µg/mL
8 | Clc1ccc(-c2nc(Nc3ccc(-c4nc5cc(Cl)ccc5[nH]4)cc3)c3ccccc3n2)cc1 |  | > 64 | > 64 | > 64 | > 64 | > 64 |  |  |  | 
9 | O=[N+]([O-])c1ccc2[nH]c(-c3ccc(Nc4nc(-c5ccccc5)nc5ccccc45)cc3)nc2c1 | 8 (≈ 17.4 µM) | > 64 | > 64 | > 64 | > 64 | > 64 | > 64 | > 64 | > 64 | CC50 at 72 h [10]: 100 µg/mL (≈ 218 µM); selectivity ratio [11]: 12.5
10 | FC(F)(F)c1nc2ccc(Nc3nc(-c4cccs4)nc4ccccc34)cc2[nH]1 | 64 (≈ 156 µM) | > 64 | 64 (≈ 156 µM) | > 64 | > 64 | > 64 | > 64 | > 64 | > 64 | 
11 | CO[C@H]1/C=C/O[C@@]2(C)Oc3c(C)c(O)c4c(O)c(c(/C=N/N5CCN(C)CC5)c(O)c4c3C2=O)NC(=O)/C(C)=C\C=C\[C@H](C)[C@H](O)[C@@H](C)[C@@H](O)[C@@H](C)[C@H](OC(C)=O)[C@@H]1C [RIFAMPIN] | 0.06 (≈ 0.0729 µM) |  |  |  |  |  |  |  |  | 
12 | O=C(Nc1ccc2nc(-c3ccc4ccccc4c3)[nH]c2c1)c1ccc(Nc2nc(-c3ccccc3)nc3ccccc23)cc1 | 64 (≈ 110 µM) | > 64 | > 64 | > 64 | > 64 | > 64 | > 64 | > 64 | > 64 | 
13 | O=C(Nc1ccc2nc(C(F)(F)F)[nH]c2c1)c1ccc(Nc2nc(-c3ccccc3)nc3ccccc23)cc1 | 64 (≈ 122 µM) | > 64 | 32 (≈ 61 µM) | > 64 | > 64 | > 64 | > 64 | > 64 | > 64 | 
14 | CC[C@@H](CO)NCCN[C@@H](CC)CO [ETHAMBUTOL] | 1 (≈ 4.89 µM) |  |  |  |  |  |  |  |  | 
15 | O=C(Nc1ccc2nc(-c3ccc(Br)cc3F)[nH]c2c1)c1ccc(Nc2nc(-c3ccccc3)nc3ccccc23)cc1 | > 64 | > 64 | 64 (≈ 102 µM) | > 64 | > 64 | > 64 | > 64 | > 64 | > 64 | 
16 | O=C(Nc1ccc(Nc2nc(-c3ccccc3)nc3ccccc23)cc1)c1cc(Br)ccc1Cl | 4 (≈ 7.55 µM) |  |  |  |  |  |  |  |  | 
17 | Brc1ccc2[nH]c(-c3ccc(Nc4nc(-c5ccccc5)nc5ccccc45)cc3)nc2c1 |  | > 64 | > 64 | > 64 | > 64 | > 64 |  |  |  | 
18 | N#Cc1ccc(/C=C/c2nc3ccccc3c(=O)n2-c2ccc(C(=O)O)c(O)c2)cc1 | 64 (≈ 156 µM) |  | 0.03 (≈ 0.0733 µM) |  |  |  |  |  |  | 
19 | COc1ccc(-c2nc(Nc3ccc(-c4nc5cc([N+](=O)[O-])ccc5[nH]4)cc3)c3ccccc3n2)cc1OC | 8 (≈ 15.4 µM) | > 64 | > 64 | > 64 | > 64 | > 64 | > 64 | 4 (≈ 7.71 µM) | 8 (≈ 15.4 µM) | CC50 at 72 h [10]: 100 µg/mL (≈ 193 µM); selectivity ratio [11]: 12.5
